The values that follow come from ChEMBL document CHEMBL4431385, “Substituted tetracyclic indole core derivatives of HCV NS5A inhibitor MK-8742” (Bioorg Med Chem Lett, 2016).

In assay [1] the target is T1, Nonstructural protein 5A (Hepatitis C virus) (UniProt Q5L478).
T1 sequence (whole entry): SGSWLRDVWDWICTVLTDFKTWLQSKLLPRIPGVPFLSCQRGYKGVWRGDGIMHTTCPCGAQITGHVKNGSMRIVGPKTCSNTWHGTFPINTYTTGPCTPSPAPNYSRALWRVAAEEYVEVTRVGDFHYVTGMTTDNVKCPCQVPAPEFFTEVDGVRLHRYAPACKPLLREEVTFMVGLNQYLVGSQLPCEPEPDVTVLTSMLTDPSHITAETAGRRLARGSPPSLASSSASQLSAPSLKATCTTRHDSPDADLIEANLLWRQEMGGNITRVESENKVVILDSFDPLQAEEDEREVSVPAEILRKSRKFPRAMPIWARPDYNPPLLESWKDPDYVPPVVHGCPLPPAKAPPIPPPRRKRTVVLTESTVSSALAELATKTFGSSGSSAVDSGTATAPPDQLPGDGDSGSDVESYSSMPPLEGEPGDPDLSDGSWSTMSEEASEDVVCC
In words: Inhibition of HCV GT1a NS5A assessed as suppression of replicon RNA level by real-time PCR analysis. The following applies: Hepatitis C virus subtype 1a.

For assay [2], the target named is T1, Nonstructural protein 5A (Hepatitis C virus). The experiment in a line: Inhibition of HCV GT3a NS5A assessed as suppression of replicon RNA level by real-time PCR analysis. The following applies: Hepatitis C virus subtype 3a.
Assay [3] shares this target. In words: Inhibition of HCV GT1b NS5A assessed as suppression of replicon RNA level by real-time PCR analysis. The following applies: Hepatitis C virus subtype 1b.
Assay [4] concerns Nonstructural protein 5A (Hepatitis C virus), Q5L478 [UNDEFINED MUTATION]. The experiment in a line: Inhibition of HCV GT1a NS5A L31V mutant assessed as suppression of replicon RNA level by real-time PCR analysis. The following applies: Hepatitis C virus subtype 1a.
In assay [5] the target is T1, Nonstructural protein 5A (Hepatitis C virus). In words: Inhibition of HCV GT2a NS5A assessed as suppression of replicon RNA level by real-time PCR analysis. The following applies: Hepatitis C virus subtype 2a.
Assay [6] shares this target. The experiment in a line: Inhibition of HCV GT4a NS5A assessed as suppression of replicon RNA level by real-time PCR analysis. The following applies: Hepatitis C virus subtype 4a.
Assay [7] shares this target. The experiment in a line: Inhibition of HCV GT2b NS5A assessed as suppression of replicon RNA level by real-time PCR analysis. The following applies: Hepatitis C virus subtype 2b. Summed up:
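GT2b replicon, which carries the naturally occurring NS5A 31M resistance-associated variant; potency given as EC90 in nM.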

Assay [8] has as its system T2, Nonstructural protein 5A (Hepatitis C virus), Q5L478 [Y93H].
T2 sequence (whole entry): T1 sequence (whole entry) with Y93H
The experiment in a line: Inhibition of HCV GT1a NS5A Y93H mutant assessed as suppression of replicon RNA level by real-time PCR analysis. The following applies: Hepatitis C virus subtype 1a.

Numbering of substitutions follows the chain as printed.

For the molecule `COC(=O)N[C@H](C(=O)N1C[C@H](F)C[C@H]1c1ncc(-c2ccc3c(c2)OC(c2ccccc2)n2c-3c(F)c3cc(-c4cnc([C@@H]5C[C@@H](F)CN5C(=O)[C@@H](NC(=O)OC)C(C)C)[nH]4)ccc32)[nH]1)C(C)C` (mixture of isomers), the 90% effect concentration (EC90) in assay [1] was 0.02 nM; in assay [2], 8 nM; in assay [3], 0.005 nM; in assay [4], 7 nM; in assay [5] it was 0.3 nM; in assay [6] it was 0.3 nM. Besides, the EC90 in assay [7] was 58 nM; in assay [8], 2 nM.
`COC(=O)N[C@H](C(=O)N1CCC[C@H]1c1ncc(-c2ccc3c(c2)cc2n3C(c3ccccc3)Oc3cc(-c4cnc([C@@H]5C[C@@H](F)CN5C(=O)[C@@H](NC(=O)OC)C(C)C)[nH]4)cc(F)c3-2)[nH]1)C(C)C` (mixture of isomers): the concentration for an effect of 90% (EC90) in assay [1] is 0.004 nM; in assay [2], 0.1 nM; in assay [3], 0.003 nM; in assay [4], 2 nM; in assay [5], 0.04 nM; in assay [6] it was 0.07 nM. The 90% effect concentration (EC90) was determined as 16 nM in assay [7] and 1 nM in assay [8].
For the molecule `COC(=O)N[C@H](C(=O)N1CCC[C@H]1c1ncc(-c2ccc3c(c2)OCn2c-3c(-c3ccccc3)c3cc(-c4cnc([C@@H]5CCCN5C(=O)[C@@H](NC(=O)OC)C(C)C)[nH]4)ccc32)[nH]1)C(C)C`, the concentration for an effect of 90% (EC90) in assay [1] turned out to be 0.09 nM; in assay [2], 3 nM; in assay [3], 0.004 nM; in assay [4], 4 nM; in assay [5], 0.01 nM; in assay [6], 0.09 nM. For the same molecule, the EC90 in assay [7] is 204 nM; in assay [8] it was 5000 nM.
`COC(=O)N[C@H](C(=O)N1CCC[C@H]1c1ncc(-c2ccc3c(c2)cc2n3C(c3cccc(OC)c3)Oc3cc(-c4cnc([C@@H]5C[C@@H](F)CN5C(=O)[C@@H](NC(=O)OC)C(C)C)[nH]4)cc(F)c3-2)[nH]1)C(C)C` (stereo partly drawn): the EC90 in assay [1] came out at 0.002 nM; in assay [2], 0.1 nM; in assay [3], 0.007 nM; in assay [4], 0.3 nM; in assay [7], 19 nM; in assay [8], 0.6 nM.
With `COC(=O)N[C@H](C(=O)N1CCC[C@H]1c1ncc(-c2cc(F)c3c(c2)O[C@@H](c2ccccc2)n2c-3c(Cl)c3cc(-c4cnc([C@@H]5CCCN5C(=O)[C@@H](NC(=O)OC)C(C)C)[nH]4)ccc32)[nH]1)C(C)C`, the 90% effect concentration (EC90) in assay [1] was 0.02 nM; in assay [2], 2 nM; in assay [3], 0.006 nM; in assay [4] it was 0.4 nM; in assay [5], 0.03 nM; in assay [6], 0.04 nM. The results for the EC90 in assay [7] and in assay [8] were 42 nM and 51 nM, respectively.
For the molecule `CCCCOc1cccc(C2Oc3cc(-c4cnc([C@@H]5C[C@@H](F)CN5C(=O)[C@@H](NC(=O)OC)C(C)C)[nH]4)cc(F)c3-c3cc4cc(-c5cnc([C@@H]6C[C@@H](F)CN6C(=O)[C@@H](NC(=O)OC)C(C)C)[nH]5)ccc4n32)c1` (stereo partly drawn), the 90% effect concentration (EC90) in assay [3] amounted to 0.008 nM; in assay [4], 4 nM; in assay [7] it was 126 nM; in assay [8], 0.1 nM.
Consider `COC(=O)N[C@H](C(=O)N1CCC[C@H]1c1ncc(-c2ccc3c(c2)OCn2c-3cc3cc(-c4cnc([C@@H]5CCCN5C(=O)[C@@H](NC(=O)OC)C(C)C)[nH]4)ccc32)[nH]1)C(C)C`, for which the EC90 in assay [1] was determined as 0.02 nM; in assay [2], 1 nM; in assay [3], 0.02 nM; in assay [4], 7 nM; in assay [5], 0.02 nM; in assay [6] it was 0.2 nM. Moreover, the values for the EC90 in assay [7] and in assay [8] were 76 nM and 100 nM, respectively.
As for `COC(=O)N[C@H](C(=O)N1CCC[C@H]1c1ncc(-c2ccc3c(c2)OCn2c-3c(Cc3ccccc3)c3cc(-c4cnc([C@@H]5CCCN5C(=O)[C@@H](NC(=O)OC)C(C)C)[nH]4)ccc32)[nH]1)C(C)C`, the 90% effect concentration (EC90) in assay [1] is 0.1 nM; in assay [3] it was 0.01 nM; in assay [4], 9 nM; in assay [7], 28 nM; in assay [8], 187 nM.
Consider `COC(=O)N[C@H](C(=O)N1CCC[C@H]1c1ncc(-c2ccc3c(c2)OCn2c-3cc3cc(-c4cnc([C@@H]5CCCN5C(=O)[C@@H](NC(=O)OC)C(C)C)[nH]4)c(F)cc32)[nH]1)C(C)C`, for which the concentration for an effect of 90% (EC90) in assay [1] was determined as 0.007 nM; in assay [2], 5 nM; in assay [3], 0.007 nM; in assay [4] it was 68 nM; in assay [5], 0.02 nM; in assay [6] it was 0.2 nM. In addition, the figures for the concentration for an effect of 90% (EC90) in assay [7] and in assay [8] were 150 nM and 77 nM, respectively.
`COC(=O)N[C@H](C(=O)N1CCC[C@H]1c1ncc(-c2ccc3c(c2)O[C@@H](c2ccccc2)n2c-3c(F)c3cc(-c4cnc([C@@H]5CCCN5C(=O)[C@@H](NC(=O)OC)C(C)C)[nH]4)ccc32)[nH]1)C(C)C`: the EC90 in assay [1] was determined as 0.007 nM; in assay [2] it was 0.3 nM; in assay [3], 0.007 nM; in assay [4], 0.7 nM; in assay [5], 0.004 nM; in assay [6], 0.06 nM. Also, the EC90 was 15 nM in assay [7] and 25 nM in assay [8].
For the molecule `COC(=O)N[C@H](C(=O)N1C[C@H](F)C[C@H]1c1ncc(-c2cc(F)c3c(c2)OC(c2cccc(OC)c2)n2c-3cc3cc(-c4cnc([C@@H]5C[C@@H](F)CN5C(=O)[C@@H](NC(=O)OC)C(C)C)[nH]4)ccc32)[nH]1)C(C)C` (stereo partly drawn), the 90% effect concentration (EC90) in assay [1] worked out at 0.006 nM; in assay [3] it was 0.007 nM; in assay [4], 2 nM; in assay [7] it was 39 nM; in assay [8], 0.07 nM.
In the case of `COC(=O)N[C@H](C(=O)N1CCC[C@H]1c1ncc(-c2ccc3c(c2)cc2n3C(c3ccc(OC(F)(F)F)cc3)Oc3cc(-c4cnc([C@@H]5C[C@@H](F)CN5C(=O)[C@@H](NC(=O)OC)C(C)C)[nH]4)cc(F)c3-2)[nH]1)C(C)C` (stereo partly drawn), the EC90 in assay [1] came to 0.03 nM; in assay [3], 0.008 nM; in assay [7], 13 nM; in assay [8], 0.3 nM.
Turning to `COC(=O)N[C@H](C(=O)N1CCC[C@H]1c1ncc(-c2cc(F)c3c(c2)OC(c2ccccc2)n2c-3cc3cc(-c4cnc([C@@H]5C[C@@H](F)CN5C(=O)[C@@H](NC(=O)OC)C(C)C)[nH]4)ccc32)[nH]1)C(C)C` (mixture of isomers), the 90% effect concentration (EC90) in assay [1] was found to be 0.003 nM; in assay [2] it was 0.3 nM; in assay [3], 0.003 nM; in assay [4], 2 nM; in assay [5], 0.01 nM; in assay [6] it was 0.05 nM. The EC90 came out at 32 nM in assay [7] and 4 nM in assay [8].
As for `COC(=O)N[C@H](C(=O)N1CCC[C@H]1c1ncc(-c2ccc3c(c2)OC(c2ccccc2)n2c-3c(F)c3cc(-c4cnc([C@@H]5C[C@@H](F)CN5C(=O)[C@@H](NC(=O)OC)C(C)C)[nH]4)ccc32)[nH]1)C(C)C` (mixture of isomers), the 90% effect concentration (EC90) in assay [1] was 0.005 nM; in assay [2], 2 nM; in assay [3], 0.003 nM; in assay [4], 2 nM; in assay [5], 0.03 nM; in assay [6] it was 0.1 nM. Also, in assay [8], the EC90 is 2 nM.
For the molecule `COC(=O)N[C@H](C(=O)N1CCC[C@H]1c1nc(-c2ccc3c(c2)O[C@@H](c2ccccc2)n2c-3cc3cc(-c4c[nH]c([C@@H]5CCCN5C(=O)[C@@H](NC(=O)OC)C(C)C)n4)ccc32)c[nH]1)C(C)C`, the results for the EC90 in assay [2], in assay [5] and in assay [6] were 0.12 nM, 0.019 nM and 0.016 nM, respectively.
On to `COC(=O)N[C@H](C(=O)N1C[C@H](F)C[C@H]1c1ncc(-c2cc(F)c3c(c2)OC(c2cccc(OC(F)(F)F)c2)n2c-3cc3cc(-c4cnc([C@@H]5C[C@@H](F)CN5C(=O)[C@@H](NC(=O)OC)C(C)C)[nH]4)ccc32)[nH]1)C(C)C` (stereo partly drawn), for which the EC90 turned out to be 0.006 nM in assay [1]; 0.005 nM in assay [3]; 7 nM in assay [4]; 52 nM in assay [7]; 0.2 nM in assay [8].
